Measured values as given in the RNAGym collection of RNA variant scans (doi:10.1126/science.aae0568).
This sample holds only a part of the variants without activity.

B1: tRNA (parent)
chain: GUUCCGUUGGCGUAAUGGUAACGCGUCUCCCUCCUAAGGAGAAGACUGCGGGUUCGAGUCCCGUACGGAACG

Variants of: B1
Test: yeast fitness relative to wild type (ratio to wild type); higher = fitter; tRNA-Arg(CCU), competitive growth, 37 C, YPD
In short: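 Changes in genotype frequencies gave Darwinian fitness relative to wild type. Frequencies were read by 100-nucleotide paired-end sequencing of gene amplicons before and after pooled Saccharomyces cerevisiae strains, carrying tRNA-Arg(CCU) gene variants at the native locus, were competed in YPD at 37°C for 24 hours in six replicates. A genotype was kept only with ≥ 100 starting reads, and estimates < 0.5 were set to 0.5.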

Compared with G6A A15C C22U C33G C62A G63C, G6A C31G C61U is lower in yeast fitness: 0.753 for the first, ≤ 0.5 for the second.

Going from G6A C27G A45G to G6A C30A G39A U47A G63C, the yeast fitness falls from 0.521 to ≤ 0.5.

G6A A14U A57G U59C and G6A C11G A45U A57G A70G cannot be ordered by yeast fitness: ≤ 0.5 for the first, ≤ 0.5 for the second.

Compared with C5U U35A A36G, G6A C11U C27A is higher in yeast fitness: 0.673 for the first, 0.719 for the second.

G6A A37U A40C and G6A A21C C49A A70G cannot be ordered by yeast fitness: ≤ 0.5 for the first, ≤ 0.5 for the second.

First: G6A A57C A65C A70C
Second: G6A C49U G58A
The yeast fitness of the first is lower: 0.609 for the first, 0.654 for the second.

Going from G6A C60A G67C to G6A A15U G23A, the yeast fitness falls from 0.536 to 0.525.

Compared with G6A G9C C46G, G6A G9C A21C C30U A45U C55A is lower in yeast fitness: 0.561 for the first, 0.517 for the second.

First: C5U U19C
Second: G6A A42G C61G C66A
The yeast fitness of the first is higher: 0.963 for the first, ≤ 0.5 for the second.

Going from G6A C11G G17U G38A A43U U54A to G6A C31G A65G, the yeast fitness rises from ≤ 0.5 to 0.547.

Going from G6A A14U C55A to G6A A36U A37G A40C C66U, the yeast fitness falls from 0.552 to ≤ 0.5.

Going from G6A C11U A69U to G6A A21C C33G, the yeast fitness falls from 0.707 to ≤ 0.5.

Compared with G6A C24A, G6A A37C A40G is lower in yeast fitness: 0.654 for the first, ≤ 0.5 for the second.

C5U U16G G41C G51A C60G A70U and G6A C22U A40G A43U C46G C49G C62U cannot be ordered by yeast fitness: ≤ 0.5 for the first, ≤ 0.5 for the second.

First: C5U U32G A36U G68C
Second: G6A C31G A70C
The yeast fitness of the first is lower: ≤ 0.5 for the first, 0.553 for the second.

First: G6A C22U A42C U54A
Second: G6A A15G A65U
The yeast fitness of the first is lower: ≤ 0.5 for the first, 0.607 for the second.

Compared with G6A A14U C31G G38A, G6A A15G C46U C66U is higher in yeast fitness: ≤ 0.5 for the first, 0.77 for the second.

Compared with C5U U26A C46G, G6A G9C C11G C22A C30U C31G G67U is lower in yeast fitness: 0.717 for the first, ≤ 0.5 for the second.

G6A C33U G56C C60U and C5U U28C A36C A40C A42U cannot be ordered by yeast fitness: ≤ 0.5 for the first, ≤ 0.5 for the second.

Compared with G6A G9C A42U A43U A65G G68A A70C, G6A C29A G67C is lower in yeast fitness: 0.663 for the first, ≤ 0.5 for the second.

G6A A20U C49U G50U and G6A A15C C27A C61G U64C A70U cannot be ordered by yeast fitness: ≤ 0.5 for the first, ≤ 0.5 for the second.

C5U U35C C62U G68C and G6A A20G A21G C29G cannot be ordered by yeast fitness: ≤ 0.5 for the first, ≤ 0.5 for the second.

Going from G6A C33G U47A U64G to C5U U35A G48C C61U, the yeast fitness rises from 0.558 to 0.57.

Compared with G6A A20C C46G, C5U U26G C33G G50C is lower in yeast fitness: 0.696 for the first, ≤ 0.5 for the second.

C5U U19C C24G C61A A70G and G6A C22G U53A cannot be ordered by yeast fitness: ≤ 0.5 for the first, ≤ 0.5 for the second.

Going from C5U U28C C46A C66G to G6A A36U C66A G68C, the yeast fitness falls from 0.534 to ≤ 0.5.

Compared with G6A C29G, G6A C29U is higher in yeast fitness: 0.634 for the first, 0.748 for the second.

G6A C11G C61G and G6A G9C G68C cannot be ordered by yeast fitness: ≤ 0.5 for the first, ≤ 0.5 for the second.

C5U U19C C55A G58C and G6A C24U A40U A45U cannot be ordered by yeast fitness: ≤ 0.5 for the first, ≤ 0.5 for the second.

Compared with G6A A20G C24U, C5U U32C A57C is lower in yeast fitness: 0.612 for the first, 0.583 for the second.

Going from C5U U19C G56C U59A A65G to C5U U16C C55A, the yeast fitness rises from ≤ 0.5 to 0.627.

Going from G6A C11A A14C U19C U32A A42C to G6A C61A G67A, the yeast fitness falls from 0.664 to 0.547.

First: G6A C33U
Second: G6A C24A C27U C29G G44C G68C
The yeast fitness of the first is higher: 0.649 for the first, ≤ 0.5 for the second.

C5U U28C C29G and G6A C31G C34U C46U G56A cannot be ordered by yeast fitness: ≤ 0.5 for the first, ≤ 0.5 for the second.

Compared with G6A A21U C62U, C5U U32C A70U is higher in yeast fitness: ≤ 0.5 for the first, 0.66 for the second.

Going from G6A C31U G63A to G6A A20U G25A, the yeast fitness falls from 0.582 to 0.574.

G6A C29U A42U A43U C55G and C5U U16A C34A A70G cannot be ordered by yeast fitness: ≤ 0.5 for the first, ≤ 0.5 for the second.

First: G6A C46A
Second: G6A C24U A65C
The yeast fitness of the first is higher: 0.97 for the first, ≤ 0.5 for the second.

First: G6A C24U U28A C60U
Second: C5U U19A G25C A43U
The yeast fitness of the first is lower: ≤ 0.5 for the first, 0.758 for the second.

Compared with G6A A37C, C5U U35G U47A G48A A65U is lower in yeast fitness: 0.824 for the first, 0.557 for the second.

C5U U13A C46A C62U C66U and G6A A42C U53G G67C cannot be ordered by yeast fitness: ≤ 0.5 for the first, ≤ 0.5 for the second.

Compared with G6A C11A A37G G68C, C5U U19A G51C G58A is lower in yeast fitness: 0.562 for the first, ≤ 0.5 for the second.

Compared with C5U U28C C61U, G6A A20C C66A is lower in yeast fitness: 0.705 for the first, 0.549 for the second.

First: G6A C55U G58A G67A
Second: C5U U13G A69U
The yeast fitness of the first is lower: ≤ 0.5 for the first, 0.76 for the second.

Compared with G6A C11U C22G, G6A C33A G58A G63C is lower in yeast fitness: 0.555 for the first, ≤ 0.5 for the second.

Going from G6A G9C G44C to C5U U28A A69C, the yeast fitness falls from 0.605 to 0.541.

Compared with C5U U32C C49G G68C, G6A C29G U32C A69C is lower in yeast fitness: 0.593 for the first, ≤ 0.5 for the second.

Compared with G6A A40U U53A C61A A65U A69U, G6A C22G G25A U47A A70C is lower in yeast fitness: 0.511 for the first, ≤ 0.5 for the second.

Going from G6A A20C C34A A45U C46U A57C to G6A C22U C30G A36G, the yeast fitness rises from ≤ 0.5 to 0.621.

G6A C11A A40G G56C A65C G67A and G6A A15G U54G C55U cannot be ordered by yeast fitness: ≤ 0.5 for the first, ≤ 0.5 for the second.

Compared with C5U U32G C33G, C5U U26G G58A is higher in yeast fitness: ≤ 0.5 for the first, 0.924 for the second.

C5U U16A G38A A42G U64G and G6A A15C A20G cannot be ordered by yeast fitness: ≤ 0.5 for the first, ≤ 0.5 for the second.

Going from G6A A15C A20U to G6A C24U A36C A43U A69U, the yeast fitness falls from 0.56 to ≤ 0.5.

G6A C22G C60A C62U and C5U U19C A37G G63C cannot be ordered by yeast fitness: ≤ 0.5 for the first, ≤ 0.5 for the second.

G6A G9A C24G U35A G48C and G6A C33G G48A U54C C66G A70C cannot be ordered by yeast fitness: ≤ 0.5 for the first, ≤ 0.5 for the second.

Going from G6A A20C A70U to G6A A20G C31G C46U G67A, the yeast fitness falls from 0.739 to ≤ 0.5.

C5U U16G A43U G58A and G6A C24G G39C C61U C66U cannot be ordered by yeast fitness: ≤ 0.5 for the first, ≤ 0.5 for the second.

C5U U16C C31A G67C and G6A C11A A20G C62A cannot be ordered by yeast fitness: ≤ 0.5 for the first, ≤ 0.5 for the second.

G6A A14U A57G U64G and G6A A15C A36U A65C cannot be ordered by yeast fitness: ≤ 0.5 for the first, ≤ 0.5 for the second.

G6A C24U U26G C34A C46G G56A C66U and G6A C34A C46U A65C cannot be ordered by yeast fitness: ≤ 0.5 for the first, ≤ 0.5 for the second.

Compared with G6A G9A, G6A C61U G63C is lower in yeast fitness: 0.969 for the first, ≤ 0.5 for the second.

G6A C24U A37U A40U and G6A C24U C61G C62U C66U A69U cannot be ordered by yeast fitness: ≤ 0.5 for the first, ≤ 0.5 for the second.

G6A C11U C62A A65U C66U and C5U U19C U26A C62A cannot be ordered by yeast fitness: ≤ 0.5 for the first, ≤ 0.5 for the second.

C5U U26C A36C U64A and G6A C11G A21G C27G C29U U35G G56C G63A U64C G67C cannot be ordered by yeast fitness: ≤ 0.5 for the first, ≤ 0.5 for the second.

First: G6A C66U
Second: C5U U26C
The yeast fitness of the first is higher: 1.03 for the first, 0.862 for the second.

Compared with G6A C34G A37U C49G, G6A A45C C55G C61U is lower in yeast fitness: 0.532 for the first, ≤ 0.5 for the second.

G6A A20C A40C A42U G56A C66G and G6A C11A U32A C34G G58A cannot be ordered by yeast fitness: ≤ 0.5 for the first, ≤ 0.5 for the second.

First: C5U U13A C29G C31A G63C
Second: G6A C22A U35A
The yeast fitness of the first is higher: 0.533 for the first, ≤ 0.5 for the second.

Going from G6A C11A A57C G68A to G6A A40G A42G U59C, the yeast fitness rises from 0.549 to 0.675.

Going from G6A A15C A36C A42U A43G C55G C61U to C5U U32C A42G, the yeast fitness rises from ≤ 0.5 to 0.531.

G6A A15G U28G A42U G48A and C5U U16G A65G C66U cannot be ordered by yeast fitness: ≤ 0.5 for the first, ≤ 0.5 for the second.

First: G6A A15C U16A A21G U26A C30U C61A A69U
Second: G6A C27G G38C A65C
The yeast fitness of the first is lower: ≤ 0.5 for the first, 0.595 for the second.

Compared with G6A A21G C49U, C5U U47G G50C is lower in yeast fitness: 0.791 for the first, 0.575 for the second.

First: G6A A14G C49U
Second: G6A C34U G39C
The yeast fitness of the first is higher: 0.57 for the first, ≤ 0.5 for the second.

First: C5U U26A G56C A65C
Second: C5U U32C G39A C60U C61G G68C
The yeast fitness of the first is higher: 0.53 for the first, ≤ 0.5 for the second.

Compared with G6A C27G, G6A A21C U47A C61A A70C is lower in yeast fitness: 0.758 for the first, ≤ 0.5 for the second.

Compared with G6A C34G G68A, G6A A21C A42G is higher in yeast fitness: 0.556 for the first, 0.692 for the second.

Going from G6A C30A A45U to G6A A14U U64G, the yeast fitness falls from 0.667 to 0.664.

C5U U47A G48C G51A and G6A G9C A14G cannot be ordered by yeast fitness: ≤ 0.5 for the first, ≤ 0.5 for the second.

First: C5U U35G A65U
Second: G6A A45C C46G G51C
The yeast fitness of the first is higher: 0.576 for the first, ≤ 0.5 for the second.

Compared with G6A A15C C27A C61G A70U, G6A C11U G68A is lower in yeast fitness: 0.579 for the first, ≤ 0.5 for the second.

Going from G6A A45G to G6A A45C A70G, the yeast fitness falls from 0.928 to 0.536.

G6A A20U C46A C55G and G6A C27U C29A G58C C66U cannot be ordered by yeast fitness: ≤ 0.5 for the first, ≤ 0.5 for the second.

For G6A A45U G48A C55A, the yeast fitness was ≤ 0.5.
